For 71 compounds, cytotoxicity results are on record in ChEMBL document CHEMBL4513216, “Probing the Open Global Health Chemical Diversity Library for Multistage-Active Starting Points for Next-Generation Antimalarials” (ACS Infect Dis, 2020).

The data set can be described thus: Toxicity liver stage against HepG2, at 10uM. More on the design: test concentration 10 uM, cell line HepG2-A16-CD81EGFP. The settings on record: human, HepG2-A16-CD81EGFP cells; read-out: INHIBITION
In kind it is cell-based. The gist of the method:
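Uninfected HepG2-A16-CD81EGFP cells, 3 × 10^3 per well, 1536-well, plated on prespotted compound at 10 μM final, parasite-free screening media added to match infected plates; puromycin 10 μM positive, DMSO 0.5% negative; run in parallel with 48 h PbLuc assay at 37 °C, 5% CO2; viability by CellTiter-Glo luminescence, normalized to controls.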
In the case of `O=C(NCCCN1CCCC1=O)c1ccc(-n2ccc3ccccc32)s1`, the cytotoxicity at 10 µM came out at 6.69%.

Take `O=C(O)c1cn(-c2ccccn2)c(=O)c2ccccc12`: the cytotoxicity at 10 µM was found to be 0.847%.

In the case of `COc1ccc(C(=O)CNC(=O)c2nc(Cl)sc2C(C)C)cc1`, the cytotoxicity at 10 µM was -3.15%.

For `Cc1ccc(N2CCC3(CCN(C(=O)C4CCOC4)CC3)CC2)nn1` (stereo unspecified), the cytotoxicity at 10 µM was -0.28%.

As for `CN1CCN(Cc2cn3c(n2)CN(CC2CC2)CC3)CC1`, the cytotoxicity at 10 µM was -119%.

Take `O=C(CC1CC1)N1CCC2(CC1)CC(Oc1ccccc1)CO2` (stereo unspecified): the cytotoxicity at 10 µM is -0.82%.

For the compound `Cc1ccc(CN2CCC3(CC2)CC(NC(=O)c2ccccn2)CO3)o1` (stereo unspecified), the cytotoxicity at 10 µM came to 3.8%.

With `O=C(CC1Cn2ncnc2NC1=O)Nc1ccccc1` (stereo unspecified), the cytotoxicity at 10 µM stood at 6.11%.

Take `COc1ccc(C(C)Nc2nc3c(C)nn(C)c3c(=O)n2C)cc1` (stereo unspecified): the cytotoxicity at 10 µM came out at 1.89%.

As for `Cc1nccn1-c1ccc(CN2CC3C[C@@H](O)CN3C[C@@H]2C)cc1` (stereo partly specified), the cytotoxicity at 10 µM is 6.26%.

For `CNc1cncc(C2CCCN2S(=O)(=O)c2ccccc2)n1` (stereo unspecified), the cytotoxicity at 10 µM was -22%.

For `O=C1Nc2ccccc2CN(CC2CCCC2)C12CCNC2` (stereo unspecified), the cytotoxicity at 10 µM stood at 7.83%.

Regarding `CCn1cc(NC(=O)N2CCN(C(=O)Oc3ccccc3)CC2)cn1`, the cytotoxicity at 10 µM came to 1.1%.

Take `CC(C(=O)N1CCCC1)S(=O)(=O)Cc1nc(C(C)(C)C)no1` (stereo unspecified): the cytotoxicity at 10 µM amounted to 8.18%.

In the case of `CC(C)(C)CC(=O)N1CCc2sccc2C1`, the cytotoxicity at 10 µM was found to be 3.61%.

`CCC1CCCCCN1C(=O)c1ccc(N2CCC(O)CC2)cc1` (stereo unspecified): the cytotoxicity at 10 µM is -9.77%.

As to `COC(=O)C1CCN(C(=O)Cn2ccc(-c3ccsc3)n2)CC1`, the cytotoxicity at 10 µM is -6.58%.

As for `COC(=O)c1ccoc1CN(C)CC(=O)NC1CC1`, the cytotoxicity at 10 µM was -1.96%.

For the compound `CC(C)(C)CN(CCC#N)C(=O)Nc1cccc(N2CCNC2=O)c1`, the cytotoxicity at 10 µM is -9.86%.

Take `COc1cc2c(nn1)CCN(Cc1noc(-c3ccccc3)n1)C2`: the cytotoxicity at 10 µM was -1.49%.

In the case of `CC(C)Cn1cc(NC(=O)c2cccc(N(C)C)c2)cn1`, the cytotoxicity at 10 µM worked out at 11.8%.

As to `CCC(C)S(=O)(=O)N(Cc1ccco1)Cc1ccccc1O` (stereo unspecified), the cytotoxicity at 10 µM was 9.99%.

Consider `Cc1csc(C(C)(C)NCc2ncc(-c3ccc(F)cc3)o2)n1`, for which the cytotoxicity at 10 µM was 8.27%.

For `CN(C)C(=O)c1cccc(CCNS(=O)(=O)c2ccccc2)c1`, the cytotoxicity at 10 µM is -4.12%.

In the case of `NC(=O)CC1CCN(CC(O)c2ccc(Br)cc2)CC1` (stereo unspecified), the cytotoxicity at 10 µM is -7.74%.

Take `CCn1c(C)nnc1CN(C)C1CCN(Cc2ccon2)C1` (stereo unspecified): the cytotoxicity at 10 µM stood at 0.793%.

On to `Oc1cccc(C2CN(c3nnc(C4CC4)s3)CCO2)c1` (stereo unspecified), for which the cytotoxicity at 10 µM was found to be 1.07%.

As to `COCCNC(=O)C1CCCN1S(=O)(=O)c1sc(=O)[nH]c1C` (stereo unspecified), the cytotoxicity at 10 µM turned out to be 2.17%.

With `O=C(NC1CCN(c2ncccn2)CC1)c1cc2c([nH]c1=O)CCC2`, the cytotoxicity at 10 µM was 1.28%.

As for `O=C(CC(F)(F)F)NC(c1ccc(Cl)cc1)c1ncon1` (stereo unspecified), the cytotoxicity at 10 µM turned out to be 2.14%.

In the case of `Cc1nn(C)c(C)c1CC(C)NC(=O)NCc1ccoc1C` (stereo unspecified), the cytotoxicity at 10 µM was found to be 0.43%.

For the compound `CC(=O)NCCc1ccc(S(=O)(=O)Nc2ccc(C)cc2F)s1`, the cytotoxicity at 10 µM was -5.48%.

On to `O=C1NC(c2cnc(C3CCC3)s2)Nc2ncccc21` (stereo unspecified), for which the cytotoxicity at 10 µM was 0.992%.

Consider `CC1CN(Cc2ccccc2)CCCN1CCNS(C)(=O)=O` (stereo unspecified), for which the cytotoxicity at 10 µM is -3.72%.

Turning to `CC(C)c1nc(C2CCCN(c3cnc4ccccc4n3)C2)no1` (stereo unspecified), the cytotoxicity at 10 µM stood at 2.11%.

For the compound `CCN(C)CC1CCN(C(=O)Nc2ccc(C)cc2)C1` (stereo unspecified), the cytotoxicity at 10 µM stood at 2.89%.

On to `CSC1(CNC(=O)c2cccc(-n3cccn3)c2)CCOCC1`, for which the cytotoxicity at 10 µM is -2.44%.

In the case of `CC(NCC(F)(F)F)c1ccc(S(C)(=O)=O)c(F)c1` (stereo unspecified), the cytotoxicity at 10 µM amounted to 1.79%.

Consider `CC(c1cccnc1)N(C)Cc1csc(-c2ccccn2)n1` (stereo unspecified), for which the cytotoxicity at 10 µM was -10.4%.

For the compound `Fc1ccc(CN2CCCC(Cn3cncn3)C2)c2ncccc12` (stereo unspecified), the cytotoxicity at 10 µM was -12.4%.

Turning to `Cc1cc(C)n(CC(C)CNC(=O)[C@@H](C)NC(=O)OC(C)(C)C)n1` (stereo partly specified), the cytotoxicity at 10 µM was -4.25%.

In the case of `Cc1ccc2nc(C(=O)N3C[C@@H](C(=O)O)[C@H](c4ccccc4)C3)cn2c1`, the cytotoxicity at 10 µM turned out to be 5.96%.

`Cc1ccc2nc(CN3CCN(C4CCCCC4)C(=O)C3)cc(O)c2c1`: the cytotoxicity at 10 µM was 12.9%.

In the case of `COCCC1(CO)CCCN(Cc2ccc(C(F)(F)F)nc2)C1` (stereo unspecified), the cytotoxicity at 10 µM is -146%.

In the case of `COc1cccc2ccc(N3CCC(O)(c4ccc(C)cn4)CC3)nc12`, the cytotoxicity at 10 µM is -0.942%.

`COCC(c1ccccn1)N(C)C(=O)c1cc(-c2cccn2C)n[nH]1` (stereo unspecified): the cytotoxicity at 10 µM was -3.39%.

As for `COCC(=O)NCc1cc2n(n1)CCCN(Cc1ccccc1SC)C2`, the cytotoxicity at 10 µM turned out to be 2.04%.

For the compound `O=c1cc(CN2CCCCC2c2cccc(F)c2)[nH]c2ncnn12` (stereo unspecified), the cytotoxicity at 10 µM is -3.46%.

Take `Cc1nc2c(c(NC(C)c3nnn[nH]3)n1)Cc1ccccc1OC2` (stereo unspecified): the cytotoxicity at 10 µM was 1.07%.

`CCOC(=O)c1n[nH]cc1CN1CCOC(Cc2ccc(F)cc2)C1` (stereo unspecified): the cytotoxicity at 10 µM was -3.92%.

Regarding `CC(=O)C1(c2ccccc2)CCN(C(=O)C2CNCCO2)CC1` (stereo unspecified), the cytotoxicity at 10 µM was -3.73%.

As to `O=C(c1cncc(N2CCCC3(CCNCC3)CC2)n1)N1CCCCC1`, the cytotoxicity at 10 µM was -3.38%.

Regarding `CC(=O)NCCNC(=O)C1(N2CCCCC2)Cc2ccccc2C1`, the cytotoxicity at 10 µM is -6.53%.

For `CCN(Cc1noc(C)n1)C(=O)CCc1scnc1C`, the cytotoxicity at 10 µM was determined as 2.13%.

`COCCCN1CC2(CCCN(c3ncc4nc[nH]c4n3)C2)CCC1=O` (stereo unspecified): the cytotoxicity at 10 µM was -5.64%.

For the compound `O=C(NCCc1nccs1)c1cn(CCN2CCNCC2)nn1`, the cytotoxicity at 10 µM is -4.41%.

As to `O=C(c1ccc(-c2cnco2)cc1)N1CCC(Nc2cccnn2)CC1`, the cytotoxicity at 10 µM was -0.692%.

As for `Cc1nn(C)c(C)c1C1CCCN1C(=O)c1ccc2c(c1)OCCO2` (stereo unspecified), the cytotoxicity at 10 µM was -10.6%.

As for `CN(CC(N)=O)CC(=O)N1CC=C(c2ccccc2)CC1`, the cytotoxicity at 10 µM is -5.1%.

With `c1ccc2nc(N3CCOC(Cn4cncn4)C3)cnc2c1` (stereo unspecified), the cytotoxicity at 10 µM is -11.5%.

As for `CC(Cn1cccn1)NCc1csc(-c2ccsc2)n1` (stereo unspecified), the cytotoxicity at 10 µM is -3.96%.

For `CN1CCC2(CC1)C(=O)N(c1cccnc1)c1ccc(F)cc12`, the cytotoxicity at 10 µM came to 3.65%.

For `COCCNC(=O)[C@H]1CN(Cc2scnc2C)C[C@H]2OCC[C@@H]12`, the cytotoxicity at 10 µM was -8.94%.

`O=C(C1CCOCC1)N1C[C@@H]2[C@@H](C1)OCC(=O)N2Cc1ccncc1`: the cytotoxicity at 10 µM was -8.8%.

For `c1c2c(nn1CC1CCOCC1)C(CNC1CCOCC1)OCC2` (stereo unspecified), the cytotoxicity at 10 µM was determined as 5.83%.

On to `CCn1ncc2c1C(COCC1CC1)N(Cc1cnn(C)c1)CC2` (stereo unspecified), for which the cytotoxicity at 10 µM is 8.98%.

As for `O=C1CCCN1Cc1ncn2c1CN(C(=O)N1CCCC1)CCC2`, the cytotoxicity at 10 µM is -2.36%.

In the case of `Cc1cccc(CN2CCc3[nH]nc(C(=O)N(C)C)c3C2)n1`, the cytotoxicity at 10 µM was -0.596%.

`CN(C)C(=O)N1CCC2(CCCN(CCOc3ccccc3)C2)C1` (stereo unspecified): the cytotoxicity at 10 µM is -0.537%.

As to `CC(C)NC(=O)N1CC[C@H]2[C@H]1CCN2c1ncccn1`, the cytotoxicity at 10 µM was -0.155%.

Take `CCc1cnc(N2C[C@@H]3C[C@H](C(=O)NC)[C@H](C2)O3)nc1`: the cytotoxicity at 10 µM worked out at 9.76%.
